ChEMBL document CHEMBL1123252, “Design and synthesis of potent and specific renin inhibitors containing difluorostatine, difluorostatone, and related analogues” (J Med Chem, 1986)
Where a SMILES comes first, the peptide text is derived from it. [ ]: non-standard residue; d: D form. The star is where a group is joined. Ala(2H-imidazol-2-yl) = N[C@@H](CC1N=CC=N1)C(=O)O; Sta = CC(C)C[C@H](N)[C@@H](O)CC(=O)O; NHCH2(2-pyridyl) = c1ccc(CN*)nc1; Boc = CC(C)(C)OC(=O)*

Each compound was assayed against T1, Renin (Homo sapiens, UniProt P00797) (assay: Inhibition of human plasma renin).
T1 sequence (P00797 whole entry): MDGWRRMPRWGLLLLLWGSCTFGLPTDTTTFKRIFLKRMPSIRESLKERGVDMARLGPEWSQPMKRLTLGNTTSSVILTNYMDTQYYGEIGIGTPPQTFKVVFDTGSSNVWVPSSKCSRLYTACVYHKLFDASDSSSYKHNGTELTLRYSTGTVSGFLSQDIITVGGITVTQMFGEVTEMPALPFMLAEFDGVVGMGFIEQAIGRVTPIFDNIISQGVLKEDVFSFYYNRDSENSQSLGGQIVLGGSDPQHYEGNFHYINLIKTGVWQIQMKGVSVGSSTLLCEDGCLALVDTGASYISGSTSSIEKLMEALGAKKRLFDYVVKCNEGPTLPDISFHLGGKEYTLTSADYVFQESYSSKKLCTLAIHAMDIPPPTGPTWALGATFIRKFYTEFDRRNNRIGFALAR
Type: cell-free
Summary of the method: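 Lyophilized human plasma with 0.1% EDTA, plus phenylmethanesulfonyl fluoride and maleate buffer pH 6.0. Inhibitor given in 1% Tween 80 in water. Angiotensin I generated over 90 min at 37 °C and measured by radioimmunoassay kit. Percent inhibition taken versus control tubes. IC50 estimated graphically from 3-4 concentrations on semilog plot.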
An IC50 of 2.5 nM was found for CC[C@H](C)[C@H](NC(=O)C(F)(F)C(=O)[C@H](CC1CCCCC1)NC(=O)[C@H](CC1N=CC=N1)NC(=O)[C@H](Cc1ccccc1)NC(=O)OC(C)(C)C)C(=O)NCc1ccccn1 in this work. An IC50 of 13 nM was found for CC[C@H](C)[C@H](NC(=O)C(F)(F)[C@H](O)[C@H](Cc1ccccc1)NC(=O)[C@H](CC1N=CC=N1)NC(=O)[C@H](Cc1ccccc1)NC(=O)OC(C)(C)C)C(=O)NCc1ccccn1 in this work. An IC50 of 730 nM was found for CC[C@H](C)[C@H](NC(=O)C(F)(F)[C@@H](O)[C@H](CC(C)C)NC(=O)[C@H](CC1N=CC=N1)NC(=O)[C@H](Cc1ccccc1)NC(=O)OC(C)(C)C)C(=O)NCc1ccccn1 in this work. An IC50 of 0.52 nM was found for CC[C@H](C)[C@H](NC(=O)C(F)(F)C(=O)[C@H](CC(C)C)NC(=O)[C@H](CC1N=CC=N1)NC(=O)[C@H](Cc1ccccc1)NC(=O)OC(C)(C)C)C(=O)NCc1ccccn1 in this work. An IC50 of 1.3 nM was found for CC[C@H](C)[C@H](NC(=O)C(F)(F)C(=O)[C@H](Cc1ccccc1)NC(=O)[C@H](CC1N=CC=N1)NC(=O)[C@H](Cc1ccccc1)NC(=O)OC(C)(C)C)C(=O)NCc1ccccn1 in this work. An IC50 of 0.57 nM was found for CC[C@H](C)[C@H](NC(=O)C(F)(F)[C@H](O)[C@H](CC1CCCCC1)NC(=O)[C@H](CC1N=CC=N1)NC(=O)[C@H](Cc1ccccc1)NC(=O)OC(C)(C)C)C(=O)NCc1ccccn1 in this work. An IC50 of 34 nM was found for CC[C@H](C)[C@H](NC(=O)CC(=O)[C@H](CC(C)C)NC(=O)[C@H](CC1N=CC=N1)NC(=O)[C@H](Cc1ccccc1)NC(=O)OC(C)(C)C)C(=O)NCc1ccccn1 in this work. An IC50 of 12 nM was found for CC[C@H](C)[C@H](NC(=O)C(F)(F)[C@H](O)[C@H](CC(C)C)NC(=O)[C@H](CC1N=CC=N1)NC(=O)[C@H](Cc1ccccc1)NC(=O)OC(C)(C)C)C(=O)NCc1ccccn1 in this work. An IC50 of 1.7 nM was found for CC[C@H](C)[C@H](NC(=O)C[C@H](O)[C@H](CC(C)C)NC(=O)[C@H](CC1N=CC=N1)NC(=O)[C@H](Cc1ccccc1)NC(=O)OC(C)(C)C)C(=O)NCc1ccccn1 (Boc-F[Ala(2H-imidazol-2-yl)][Sta]I-{NHCH2(2-pyridyl)}) in this work.
